Test results from paper PMC5339005 (International Journal of Nanomedicine, 2017).
Structures can show the parent of a compound that is named as a salt. Square brackets hold non-standard residues; d marks the D form. Peptide text beside a SMILES is read from it. Sar = CNCC(=O)O

Legend:
[1] = In vitro drug release, dynamic dialysis method; type: physicochemical; details: PBS pH 7.4, within 2 h
Outline: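 Free drug solution or drug-loaded nanosheet suspension (1 mL, 50 μg drug) was placed in a dialysis bag (MWCO 8–14 kDa) in PBS pH 7.4 at 35°C±0.5°C, shaken at 400 rpm. Samples of 0.5 mL were taken at 10–720 min, filtered through 0.22 μm and replaced with fresh PBS. Drug was quantified by HPLC.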

[2] = system: ARPE-19 cells; experiment: Cellular uptake, inverted fluorescence microscope, ARPE-19; type: cell-based; details: ARPE-19, 4 μg/mL FITC, 37°C, 1, 2 and 4 h
Outline: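 ARPE-19 cells were grown in DMEM/F-12 with 10% FBS under 5% CO2 at 37°C. They were seeded at 5×10^4 cells/well in 24-well plates and grown 2 days. Cells were exposed for 1, 2 and 4 h at 37°C to FITC-labeled test nanocomposites, free FITC or polymer–FITC control solution (3.8×10−4% or 0.008% w/v polymer), at 4 μg/mL FITC. They were washed three times with PBS and imaged by inverted fluorescence microscopy.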

[3] = system: HCEpiC; experiment: Cellular uptake, inverted fluorescence microscope, HCEpiC; type: cell-based, human; details: 2 μg/mL FITC, 37°C, 1, 2 and 4 h
Outline: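 HCEpiC were grown in poly-L-lysine-coated flasks (2 μg/cm2) in serum-free corneal epithelial medium with growth supplement, under 5% CO2 at 37°C. They were seeded at 5×10^4 cells/well in 24-well plates and grown 6 days, with medium refreshed every 2 days. Cells were exposed for 1, 2 and 4 h at 37°C to FITC-labeled test nanocomposites, free FITC or polymer–FITC control solution, at 2 μg/mL FITC. They were washed three times with DPBS and imaged by inverted fluorescence microscopy.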

[4] = system: HCEpiC; experiment: Flow cytometry uptake mechanism with endocytic inhibitors, HCEpiC; type: cell-based, human; details: inhibitor pre-incubated 30 min, nanocomposites 4 h
Outline: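 HCEpiC were seeded at 10^5 cells/well in 12-well plates and grown 6 days, with medium refreshed every 2 days. FITC-labeled nanocomposites (2 μg/mL FITC) were then added for 4 h at 37°C. Cells were rinsed twice with cold DPBS, trypsinized, resuspended at 5×10^5–1×10^6 cells/mL and read by flow cytometry at 495/525 nm. Untreated cells served as control; n=3.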

[5] = system: ARPE-19 cells; experiment: Flow cytometry uptake mechanism with endocytic inhibitors, ARPE-19; type: cell-based; details: inhibitor pre-incubated 30 min, nanocomposites 4 h
Outline: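 ARPE-19 cells were seeded at 10^5 cells/well in 12-well plates and grown 5 days, with one medium change. FITC-labeled nanocomposites (4 μg/mL FITC) were then added for 4 h at 37°C in serum-free medium. Cells were rinsed with cold PBS, trypsinized and read by flow cytometry at 495/525 nm. Untreated cells served as control; n=3.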

[6] = system: HCEpiC and ARPE-19 cells; experiment: Gly-Sar cell viability by MTT assay; type: cell-based; details: even at 10 mM; cells not stated at the place (Figure S6)

Row | Structure (SMILES) | Effect of inhibitor on cellular uptake of FITC-labeled nanocomposites vs control [4] | Effect of inhibitor on cellular uptake of FITC-labeled nanocomposites vs control [5] | other results
1 | O=C([O-])c1cc(=O)c2c3nc4ccccc4oc-3cc(=O)c2[nH]1.[Na+] [PRN solution, Pirenoxine sodium] | – | – | Cumulative release of PRN [1]: ~ 100%
2 | O=C1OC2(c3ccc(O)cc3Oc3cc(O)ccc32)c2ccc(N=C=S)cc21 [free FITC, fluorescein isothiocyanate (FITC) isomer I] | – | – | Fluorescence of cells (cellular uptake) [2]: negligible fluorescence; Fluorescence of cells (cellular uptake) [3]: negligible fluorescence
3 | CN(C)CCCN1c2ccccc2Sc2ccc(Cl)cc21 [chlorpromazine, chlorpromazine hydrochloride] | significantly decreased | significantly decreased | –
4 | O=c1c(-c2ccc(O)cc2)coc2cc(O)cc(O)c12 [genistein] | no significant influence | no significant influence | –
5 | OC[C@H]1O[C@@](CO)(O[C@H]2O[C@H](CO)[C@@H](O)[C@H](O)[C@H]2O)[C@@H](O)[C@@H]1O [hypertonic sucrose, sucrose] | significantly decreased | significantly decreased | –
6 | C[C@@H]1[C@H](O)[C@@H](C)/C=C/C=C/CC/C=C/C=C/C=C/C=C/C(O[C@H]2O[C@H](C)[C@@H](O)[C@H](N)[C@@H]2O)CC2O[C@](O)(CC(O)C(O)CCC(O)CC(O)CC(O)CC(=O)O[C@H]1C)CC(O)C2C(=O)O (stereo partly shown) [Nystatin, nystatin] | no significant influence | no significant influence | –
7 | [N-]=[N+]=[N-].[Na+] [sodium azide] | decreased | decreased | –
8 | CN(CC(=O)O)C(=O)CN [Gly-Sar] (H-Gly-[Sar]-OH) | – | – | Cytotoxicity (cell viability by MTT) [6]: no cytotoxicity
9 | N=C(N)NC(=O)c1nc(Cl)c(N)nc1N [amiloride] | no effect | no effect | –
